Most compounds without a hit are left out; they make up all but 1.9% or so of the library.
aDG glyco act: alpha-DG glycosylation activation; 360,000 compounds, 0.22% hits; activation, % at 10 µM; AID 624168; Pro5-aDG cells, alpha-DG glycosylation AlphaScreen (IIH6); 0% Pro5, 100% B10-LARGE cell signal;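 active means activation of at least 8% versus controls, or a plate z-score of at least 8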;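 further: Pro5 are CHO cells carrying HIG-tagged alpha-DG that lacks glycosylation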
UCH37 DUB inh: inhibitors of human deubiquitinating enzyme UCH37. inhibition, % (concentration not given with the values). Q9Y5K5. 330,000 compounds, 0.33% hits. purified proteasome/UCH37, Ub-AMC cleavage fluorescence;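 active means mean inhibition over replicate wells above about 20%, limit read from the data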;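 further: 0% = compound-free wells with enzyme and 100% = wells lacking proteasome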
Target sequence (Q9Y5K5 whole entry, looked up): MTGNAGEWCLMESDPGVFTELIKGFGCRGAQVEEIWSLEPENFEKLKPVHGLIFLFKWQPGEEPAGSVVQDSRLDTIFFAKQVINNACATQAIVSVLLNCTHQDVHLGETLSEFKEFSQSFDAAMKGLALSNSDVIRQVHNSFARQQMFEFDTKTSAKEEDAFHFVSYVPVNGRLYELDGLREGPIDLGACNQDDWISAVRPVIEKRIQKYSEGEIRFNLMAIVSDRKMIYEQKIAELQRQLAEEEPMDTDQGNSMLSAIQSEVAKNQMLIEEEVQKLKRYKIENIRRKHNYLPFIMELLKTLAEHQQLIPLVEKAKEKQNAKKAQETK
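System: Proteasome-associated human UCH37 deubiquitinase; Input: 0.15 nM proteasome in added enzyme buffer; Also added: Ub-AMC substrate from 1 µM stock; Incubation: 30 min compound-proteasome preincubation then 25 min substrate reaction, room temperature; Detection: fluorescence, ex 355 nm, em 460 nm; Read-out: % inhibition of Ub-AMC cleavage fluorescence; Benchmarks: no-proteasome and no-compound wells.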
MsrA inhibitor: bovine MsrA inhibition; purified bovine MsrA, absorbance read-out; inhibition, % at 15.5 µM; 360,000 compounds, 0.75% hits;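 further: 0% = vehicle wells with enzyme and 100% = reference inhibitor wells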
Vif imaging: inhibitors of HIV Vif. inhibition, % at 7.49 µM. HEK293T cells, Vif self-association by quenched fluorescence, imaging, 24 h. 340,000 compounds, 0.35% hits; in the data active means inhibition above about 50%, passing the limit was not always enough
MsrA act: bovine methionine sulfoxide reductase A activation | 360,000 compounds, 0.3% hits | purified bovine MsrA, absorbance read-out | activation, % at 10.6 µM; in the data active means activation above about 7.5%;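 further: 0% = vehicle and 100% = reference activator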
N-glyco inh: blocks N-linked glycosylation in D54 reporter cells | 360,000 compounds, 0.23% hits | AID 588692 | D54 ERlucT glycosylation luciferase reporter, 24 h; percent of 100 nM tunicamycin response | reporter increase, % at 12.5 µM;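 active means mean luciferase reporter signal, scaled so untreated is 0 and the glycosylation-blocking control 100, at or above a set limit in every replicate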;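 further: luciferase carries N-glycosylation sites so blocking glycosylation raises the light; 0% = median of neutral control wells and 100% = median of 100 nM tunicamycin wells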
MsrA inh confirm: confirmation of bovine MsrA inhibitors; purified bovine MsrA, absorbance read-out; inhibition, % at 15.5 µM; 2,300 compounds, 41% hits; shares compounds with MsrA inhibitor;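 further: coupled to thioredoxin reductase with NADPH and selenocystamine and DMSO as substrate; 0% = vehicle only and 100% = full effect of reference inhibitor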
An asterisk follows results filed as active; i = inactive; . = not tested or not shown. Unless noted, no stated cut-off is given here; in the data, active means inhibition above about 4.5%; inactive means the rest.

SMILES	aDG glyco act	UCH37 DUB inh	MsrA inhibitor	Vif imaging	MsrA act	N-glyco inh	MsrA inh confirm
COc1ccc(/C=N/Nc2ccccn2)cc1O	0	.	6.1*	-3	-5	-3	3
Cc1cccc(-c2nnc(NC(=O)c3ccco3)s2)c1	0	2	4.8*	-4	-4	1	2
CSC1=C(C#N)C2(CCCC2)C(C#N)=C(N)N1	.	7	.	.	.	.	.
COCCCNc1nc2ccccc2nc1NS(=O)(=O)c1cccs1	0	-9	5.2*	1	-4	-1	3
c1ccc2c(c1)CCCN2c1nc2ccccc2n2cnnc12	0	9	12*	.	-12	1	12*
CCOC(=O)c1cc2c(=Cc3ccc(N(C)C)cc3)c3ccccc3n2[n+]1C	0	.	5.0*	-11	-5	40*	0
CCCN1/C(=C2/SC(=S)N(CC)C2=O)C=Cc2ccccc21	0	4	-1	11	-1	-3	.
Cc1c(O)ccc(C(=O)CN2C(=O)c3ccccc3C2=O)c1O	0	4	5.7*	-2	-4	-1	4
COCCNC(=S)NN=C(C)c1ccc(OC)cc1	.	5	.	.	.	.	.
CCN(CC)c1ccc(/C=N/NS(=O)(=O)c2ccc(CNC(C)=O)cc2)cc1	0	.	6.2*	-5	-4	-1	2
COc1ccccc1C=NNC(=O)c1cccc(OC(F)(F)C(F)F)c1	.	-2	.	.	.	.	.
CCOc1cc(/C=N\NC(=O)c2c(C)nc3ccccn23)ccc1O	0	.	5.6*	11	-6	1	4.9*
CCOc1ccc2c(C)c(C)c(=O)oc2c1OCC	1	-34	1	4	2	2	.
Cn1c(=O)n(C)c2cc(/C=N/N=C3/NC(=O)C(CC(=O)O)S3)ccc21 (configuration not stated)	-1	.	6.2*	18	-8	0	6.7*
Cc1cc(C(=O)NN=C/C(Br)=C/c2ccccc2)c(C)o1	.	1	.	.	.	.	.
CCOC(=O)c1cc2c(ccc3ccccc32)oc1=O	0	i	20*	-6	-3	0	13*
O=C(Nc1nc2ccc(S(=O)(=O)N3CCCC3)cc2s1)c1cccs1	0	4	3	6	-4	2	.
COc1ccccc1OCC(=O)NN=C1C=C(C)CC1	.	-1	.	.	.	.	.
c1ccc(Sc2ncnc3ccccc23)cc1	0	.	1	.	-10	1	.
COC(=O)c1ccc(C)c(NS(=O)(=O)c2ccc(OC)cc2)c1	0	3	0	10	-1	16	.
CCN(CC)CCn1c(-c2ccccc2)nc(=S)c2c1CC(C)(C)OC2	2	15	6.3*	-1	-6	1	4
CN(C)CCCNCCCNC(=O)C(=NO)c1ccccn1	.	1	.	.	.	.	.
Cc1[nH]c2ccc(C(=O)N3CCN(Cc4ccccc4)CC3)cc2c1C	0	5	-1	24	0	-4	.
Cc1ccc(C2=N/C(=C\N3CCCCC3)C(=O)O2)cc1	0	16	6.1*	-3	-15	-10	5.9*
O=C(O)c1ccc(N=NN2CCCC2)cc1	0	11	5.1*	-5	-6	1	3
SMILES	aDG glyco act	UCH37 DUB inh	MsrA inhibitor	Vif imaging	MsrA act	N-glyco inh	MsrA inh confirm
CC(=NNc1nnc(-c2ccccc2)c(-c2ccccc2)n1)c1cccc([N+](=O)[O-])c1	.	7	.	.	.	.	.
O=C(Nc1cc(Cl)cc(Cl)c1)C(c1ccccc1)N1CCCCC1 (configuration not stated)	0	2	-1	10	-9	-4	.
CCN(CC)S(=O)(=O)c1nnc(NC(=O)c2ccco2)s1	0	8	6.6*	0	-3	2	3
COc1ccc(N2CC(C(=O)N/N=C/c3cc([N+](=O)[O-])ccc3O)CC2=O)cc1 (configuration not stated)	0	.	5.2*	2	-4	4	3
CCC1CCCC1=NNC(=O)c1ccccc1Cl (configuration not stated)	.	6	.	.	.	.	.
O=C(/C=C/c1ccc(O)cc1)c1ccccc1	0	5	2	4	-2	2	.
CN1C(=O)N(C)C2(c3ccccc3)Nn3c(sc(=Cc4ccco4)c3=O)=NC12c1ccccc1 (configuration not stated)	.	0	.	.	.	.	.
COCC(C)NC(=O)CCSc1nc(-c2ccc(OC)cc2)cc(C(F)(F)F)n1 (configuration not stated)	0	-40	5.0*	-2	3	-1	2
Cc1nc(N2CCN(Cc3ccc4c(c3)OCO4)CC2)c2oc3ccccc3c2n1	0	-5	9.9*	-10	-4	17	0
NS(=O)(=O)c1ccc(CCNC(=O)/C=C/c2ccc([N+](=O)[O-])cc2)cc1	0	6	2	5	-11	-3	.
COc1ccc(/C=N/N=C2/NC(=O)C(CC(=O)O)S2)cc1OCc1ccc(Cl)cc1 (configuration not stated)	0	.	7.3*	-1	-10	2	5.9*
O=C(O)c1ccc(-c2nc3ccccc3s2)o1	0	-40	5.2*	8	-4	-4	4
COc1ccc(C(C)=NOCC(=O)N=Nc2c(O)[nH]c3ccccc23)cc1	.	4	.	.	.	.	.
Brc1cccc(C=Nn2cnnc2)c1	.	3	.	.	.	.	.
Cc1ccc(Oc2ncccc2C=NO)cc1	.	3	.	.	.	.	.
O=C(N/N=C/C(Cl)=C/c1ccccc1)c1ccco1	0	.	8.5*	9	-7	-2	6.6*
CN1c2ccccc2C(O)=C(C(=S)Nc2ccc(F)c(Cl)c2)S1(=O)=O	0	14	4.9*	-6	-9	1	4
COc1ccc(/C=N\Nc2ncc(F)c(N3CCOCC3)n2)cc1OC	0	.	4.7*	-7	-5	-3	4
O=C(N/N=C/c1ccc[nH]1)c1cccc(Br)c1	0	.	4.7*	2	-1	0	4
CSc1ccc(/C=N/n2nnnc2N)cc1	0	.	5.3*	-1	-5	2	5.2*
COCCNC(=O)C(=O)NN=Cc1ccccc1C(F)(F)F	.	4	.	.	.	.	.
Cc1ccccc1-c1nc(C#N)c(N2CCCCC2)o1	0	-73	8.4*	2	-4	-2	8.6*
CCOc1ccc(Nc2nc(N)c([N+](=O)[O-])c(NCc3ccccc3)n2)cc1	0	6	-1	-3	-2	-3	.
COc1ccccc1NS(=O)(=O)c1cc(NC(=NS(=O)(=O)c2ccccc2)c2ccc(F)cc2)ccc1Cl	.	0	.	.	.	.	.
CCOc1cc(/C=C2/NC(=O)NC2=O)cc([N+](=O)[O-])c1O	-1	4	5.6*	2	-15	2	4
Cc1cc(C)nc(NC(=O)/C=C/c2cccs2)c1	0	7	4	-5	-4	-2	.
O=[N+]([O-])c1cccc(-c2ccc(C(=S)N3CCOCC3)o2)c1	-1	6	5.1*	5	-7	-7	5.6*
CCOC(=O)c1nnn(-c2nonc2-n2cccc2)c1CCl	0	-2	6.4*	6	-6	3	5.3*
COc1ccc(/C=N/NC(=O)c2cc3c(OC)ccc(OC)c3[nH]2)cc1O	0	.	6.6*	0	-5	20	5.8*
